Bioassay records: PubChem BioAssay, several laboratories
M1 agonist – M1 muscarinic receptor agonists, primary screen, CHO-M1 cells, Fluo-4 calcium, agonist mode; Muscarinic acetylcholine receptor M1; Fluo-4 calcium fluorescence; hits give high values; B-score at 10 µM; hit rate 3% among 64,000; AID 626, 2007;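 active means fluorescence rise, raw or as B-score row- and column-corrected plate score, outside the 99.7% band of its plate's samples, either direction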
RORa activator – activators of orphan receptor RORA, primary screen, cell-based, luminescence | hit rate 1.5% among 65,000 | CHO-K1 Gal4-RORA LBD luciferase reporter; percent increase over mock-subtracted basal signal | activation, % at 10 µM | Nuclear receptor ROR-alpha (Homo sapiens), P35398;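 active means activation above the mean of all tested compounds plus 3 SD, cut at about 49% in these data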;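 further: 0% = DMSO-treated RORA cells and 100% = added signal equal to DMSO minus mock-transfected cells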
M1 antagonist – antagonists of rat M1 muscarinic receptor; Muscarinic acetylcholine receptor M1 (Rattus norvegicus), P08482; B-score at 10 µM; CHO-M1 cells, Fluo-4 calcium, ACh EC80 antagonist mode; hits give low values; hit rate 3.4% among 64,000;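 active means calcium fluorescence response, raw or row-and-column corrected B-score, differing from the plate sample mean either way at a set confidence level, mostly lower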
D1 allo mod – D1 CRE-luciferase signal change, two-sided – cell-based, HEK293 D1, dopamine EC30, D1 allosteric modulator project, primary screen. dopamine EC30 potentiation; actives deviate in either direction. B-score at 10 µM. hit rate 5.9% among 58,000. AID 641, 2007;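 active means luminescence count or its row- and column-corrected plate score outside the 99.7% band of the plate's sample wells, on either side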
HePTP inh – inhibitors of human HePTP phosphatase, primary screen, biochemical, absorbance, leukemia target; recombinant HePTP phosphatase activity, OD absorbance; inhibition, % at 20 µM; hit rate 0.64% among 110,000; Tyrosine-protein phosphatase non-receptor type 7 (Homo sapiens), P35236; AID 521, 2006; in the data active means inhibition above about 50%;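 further: plate controls were vehicle for no effect and reference inhibitor for full effect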
SF-1 act – activators of human SF-1, primary screen, cell-based, CHO-K1, Gal4-SF-1 LBD, luciferase luminescence | Steroidogenic factor 1 (Homo sapiens), Q13285 | CHO-K1 Gal4-SF-1 LBD luciferase reporter; % increase over DMSO SF-1-specific signal | activation, % at 10 µM | hit rate 1.9% among 65,000;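 active means activation above the mean activation of all tested compounds plus 3 SD, cut at about 50% in these data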
Target sequence (Q13285 whole entry, looked up, the tested form may be a part): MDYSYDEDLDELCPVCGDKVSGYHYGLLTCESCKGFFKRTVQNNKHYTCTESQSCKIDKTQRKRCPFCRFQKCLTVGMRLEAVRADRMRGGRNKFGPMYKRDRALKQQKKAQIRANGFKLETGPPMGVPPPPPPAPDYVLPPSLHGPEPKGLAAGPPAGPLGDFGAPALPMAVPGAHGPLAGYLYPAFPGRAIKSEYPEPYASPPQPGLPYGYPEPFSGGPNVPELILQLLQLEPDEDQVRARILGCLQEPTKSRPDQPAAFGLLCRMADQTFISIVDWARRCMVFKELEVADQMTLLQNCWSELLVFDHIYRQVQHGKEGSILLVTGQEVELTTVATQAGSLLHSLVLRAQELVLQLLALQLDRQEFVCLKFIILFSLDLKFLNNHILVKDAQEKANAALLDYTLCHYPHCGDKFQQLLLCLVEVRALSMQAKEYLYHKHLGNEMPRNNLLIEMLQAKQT
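Material: Transient Gal4-SF-1 LBD reporter, CHO-K1 | Input: 4,000 cells/well | Dosing: One dose, 10 µM compound, 1% DMSO | Incubation: 20 h compound treatment, 37 °C | Detection: SteadyLite luciferase luminescence | Evaluation: Percent activation relative to DMSO median and mock-transfected background | Benchmarks: DMSO-treated SF-1-transfected cells as negative, DMSO-treated mock-transfected cells lacking SF-1 as background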
An asterisk follows results filed as active; . = not tested or not shown; ! = not confirmed by another sample. The list is not random: actives were taken first. Their share in the collection is about 8.2%.

SMILES | M1 agonist | RORa activator | M1 antagonist | D1 allo mod | HePTP inh | SF-1 act
O=C(Nc1ccc2c(c1)OCO2)c1cncc(Br)c1 | 2 | 14 | -0.0039 | -0.55 | 10 | 53*
O=C(Nc1nccs1)c1ccc(COc2ccc(F)cc2)o1 | -0.0085 | 8 | -1.5 | -0.0065 | 4 | 64*
Cc1ccc(N2C(=O)c3ccccc3C2Nc2ccccc2F)nc1 (stereo not given) | 0.53 | 4 | 1 | 0.73 | -11 | -5
O=C(NC1CCCC1)c1cc(-c2cccs2)on1 | -0.89 | 109* | 0.12 | -3.6 | 13 | 20
COc1ccc(C(O)P(=O)(O)CCc2ccccc2)cc1 (stereo not given) | -0.088 | 52* | -0.00047 | 0.63 | -12 | -8
COC(=O)C1(C(=O)OC)Sc2ccccc2C1=O | 0.46 | -6 | 0.018 | 2 | 10 | -7
CCOC(=O)c1ccc(NC(=S)NC(NC(=O)Cc2ccccc2)C(Cl)(Cl)Cl)cc1 (stereo not given) | . | . | . | . | 104* | .
CCOC(=O)Cn1nnnc1CN(Cc1ccccc1)Cc1cc2cc(CC)ccc2[nH]c1=O | 0.14 | 58* | 0.6 | 2 | 6 | 20
COc1cccc(CNc2ccc3c(c2)ncn3C(C)C)c1OC | -2.4 | 27 | -0.0093 | 4.4 | 2 | 55*
Cc1ccc(C(=O)NC(=S)NCCCN2CCOCC2)cc1 | . | . | . | . | 103* | .
Nn1c(SCC(=O)Nc2ccc(F)cc2F)nnc1-c1cccnc1 | 0.25 | 4 | 0.82 | 0.22 | 8 | 57*
COc1cc(/C=C(/NC(=O)c2ccccc2)C(=O)NN)cc(OC)c1OC | . | . | . | . | -3 | .
O=C(COC(=O)c1cccc(NC(=O)c2ccco2)c1)c1ccc(Br)cc1 | -0.4 | 18 | 0.029 | -0.29 | 7 | 6
CCOC(=O)N1CCC(NC(=O)c2ccc(OC)c(CN3CC(=O)N4CCCC4C3=O)c2)CC1 (stereo not given) | 0.29 | -6 | 0.16 | 0.15 | 3 | 4
COc1ccc(CCNC(=O)Cn2c(=O)oc3ccccc32)cc1OC | -0.22 | -7 | -0.5 | 1.5 | . | 8
O=C(NCc1ccc(Cl)cc1)c1noc2c1CCCC2 | 1.2 | -2 | -0.22 | 0.74 | 4 | -3
CCCn1c(SCC(=O)N2CCCC2)nc2c1c(=O)n(C)c(=O)n2C | -0.81 | -12 | -0.64 | . | 4 | -11
O=C1NC(=O)N(c2ccccc2)C(=O)/C1=C\c1ccc(Br)o1 | . | . | . | . | 69* | .
CCOC(=O)CNC(=O)CSc1ncnc2c1cnn2-c1ccc(OC)cc1 | -1.5 | -10 | -0.011 | -2.8* | 3 | -14
COc1cc(CC(=O)Nc2sccc2C(N)=O)cc(OC)c1OC | -0.83 | 26 | -0.26 | 2.2 | -4 | -8
OC(c1ccc(Br)cc1)C12CN3CN(CN(C3)C1)C2 (stereo not given) | . | . | . | . | 104* | .
CCN1C=CC(=C2C(=O)c3ccccc3C2=O)C=C1 | -0.049 | -67 | -0.066 | -8.8* | -5 | -80
C=CCN1C(=O)/C(=C\c2ccc(CC)cc2)C(=O)NC1=S | . | . | . | . | 15 | .
Cc1cc(C(=O)Nc2nc3c(s2)CCCC3)cs1 | 0.014 | -22 | -0.45 | -5* | -7 | 3
c1ccc(Cc2nnc3sc(-c4ccncc4)nn23)cc1 | 1.2 | -21 | 0.11 | 1.6 | 11 | 5
SMILES | M1 agonist | RORa activator | M1 antagonist | D1 allo mod | HePTP inh | SF-1 act
CCN(CC)C(=O)c1sc(NC(=O)c2ccoc2C)c(C(=O)OC)c1C | -0.077 | 18 | 0.26 | 1.1 | 3 | 13
CCOCC(=O)Nc1nc2ccc(OC)cc2s1 | 1.1 | 33 | -0.19 | -0.63 | 16 | 51*
O=[N+]([O-])c1cc(C2N(c3ccccc3)CCN2c2ccccc2)ccc1Cl | . | . | . | . | 3 | .
CCOC(=O)Nc1sc2c(c1C(N)=O)CCC(C)C2 (stereo not given) | . | . | . | . | 103* | .
O=c1c(-c2ccc(Cl)cc2)[n+]([O-])c2ccccc2n1O | 28* | -12 | -0.71 | . | 3 | -5
CCSc1nc2c(c(=O)[nH]c(=O)n2C)n1C | 0.0028 | 5 | 0.16 | . | 8 | -30
Nc1c(C(=O)NCCN2CCOCC2)c2nc3ccccc3nc2n1-c1ccc2c(c1)OCO2 | -0.14 | 55* | 0.0078 | 0.26 | 14 | -7
CCCC1=NN(c2ccc([N+](=O)[O-])cc2)C(=O)/C1=C/c1cccc([N+](=O)[O-])c1 | . | . | . | . | 4 | .
COc1nc(OC)nc(N2CCC(C(=O)NCc3ccco3)CC2)n1 | 0.24 | -21 | -0.62 | -1 | -2 | 13
Cc1oc(-c2ccc(Cl)cc2)nc1CS(=O)CC(=O)NCCN1CCCC1 (stereo not given) | 0.29 | -3 | -0.019 | . | 4 | -22
O=C(CCCN1C(=O)/C(=C/c2ccc(F)cc2)SC1=S)Nc1ccc(C(=O)O)cc1 | . | . | . | . | 102* | .
CC1(C)CNC(=O)c2sc(N3CCCCC3)nc2C1 | 4.6 | 51* | -0.27 | 0.64 | -3 | 30
CC(=O)Nc1ccc(Oc2ccc(C(=O)O)c(C(=O)O)c2)cc1 | . | . | . | . | -7 | .
O=C(Cc1c(C(=O)O)[nH]c2ccccc12)Nc1ccc2c(c1)OCO2 | 0.67 | -2 | 0.71 | . | -1 | 2
Clc1ccc(Nc2ncnc3c2cnn3-c2ccccc2)cc1 | 0.51 | 72* | 0.31 | -1.1 | 8 | 22
COC(=O)c1cc2c(ccn2-c2ccc(F)cc2)n1CC(=O)N1CCN(C(=O)c2ccco2)CC1 | 0.59 | 3 | 0.91 | 0.23 | 10 | -9
COC(=O)C1=C(C)NC(=S)NC1c1sccc1C (stereo not given) | . | . | . | . | -7 | .
Cc1ncsc1C(=O)Nc1nc2c(s1)CCCC2 | 0.76 | 57* | -0.038 | -1.5 | 3 | 66*
COc1ccc(CN(Cc2nc3ccccc3c(=O)[nH]2)C(=O)C(C)(C)C)cc1 | -0.77 | -6 | 0.82 | -4.9* | 6 | -12
O=C(c1ccccc1)c1c[nH]c2cc3c(cc2c1=O)OCCO3 | -1.4 | 40 | -0.32 | -0.24 | 10 | 50*
Brc1cnc(N2CCOCC2)nc1N1CCCCC1 | 0.48 | -27 | 0.047 | 0.99 | -5 | -7
CCc1c(C#N)c(N)nc(SCC(=O)c2ccc(-c3ccccc3)cc2)c1C#N | . | . | . | . | -2 | .
CC(C)CC(=O)NC(NC(=O)CC(C)C)c1cccc([N+](=O)[O-])c1 | . | . | . | . | 56* | .
CCOc1ccc(-c2nnn(CC(=O)Nc3cccc(OC)c3)n2)cc1OCC | -0.87 | -10 | 0.13 | 13* | -10 | -13
COC(=O)c1c(-c2ccncc2)csc1NC(=O)c1ccoc1C | -0.37 | 48 | 0.57 | 2 | 9 | 64*
CCOC(=O)C1CCN(C(=O)C2CCN(c3nc4ccc(OC)cc4s3)CC2)CC1 | -1.7 | -16 | -0.53 | . | 7 | 0
CC(C)Oc1ccc(C(=O)NCc2cccnc2)cc1 | 0.92 | -9 | 0.12 | 0.55 | 104*! | -16
